Data published in the RNAGym collection of RNA variant scans (doi:10.1126/science.aae0568).
Fewer inactive variants are shown than the library holds.

B1: tRNA (parent)
chain: GUUCCGUUGGCGUAAUGGUAACGCGUCUCCCUCCUAAGGAGAAGACUGCGGGUUCGAGUCCCGUACGGAACG

Variants of: B1
Assay: yeast fitness relative to wild type (ratio to wild type); higher = fitter; tRNA-Arg(CCU), competitive growth, 37 C, YPD
How it was run: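 Genotype frequency changes were the basis for Darwinian fitness relative to wild type. The frequencies came from 100-nucleotide paired-end sequencing of gene amplicons from the start population and each end population of pooled yeast strains with tRNA-Arg(CCU) gene variants at the native locus. Competition ran in YPD at 37°C for 24 hours in six replicates, genotypes needed ≥ 100 starting reads, and estimates < 0.5 were set to 0.5.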

First: U35G A43U
Second: U35G A43C
The yeast fitness of the first is higher: 0.707 for the first, 0.583 for the second.

U35C A36C A40U C61G A69C A70C and C34U C55G G63A cannot be ordered by yeast fitness: no more than 0.5 for the first, no more than 0.5 for the second.

A36C A42U A43G G63C A69U and U35C U47G C62U A65U cannot be ordered by yeast fitness: no more than 0.5 for the first, no more than 0.5 for the second.

Compared with U35C G48A C60A, A36C A42U A43G A70G is lower in yeast fitness: 0.648 for the first, no more than 0.5 for the second.

Compared with U35A C61U, C34U G56C is lower in yeast fitness: 0.765 for the first, 0.51 for the second.

First: A36C G50C
Second: A36C C62A G67A A70G
The yeast fitness of the first is higher: 0.54 for the first, no more than 0.5 for the second.

First: C34U U54G
Second: C34U U54C
The yeast fitness of the first is higher: 0.612 for the first, 0.569 for the second.

C34U G58C G63A A70C and U35C A45C C49A cannot be ordered by yeast fitness: no more than 0.5 for the first, no more than 0.5 for the second.

C34U U54C A69U and U35C A36G G58A G67A cannot be ordered by yeast fitness: no more than 0.5 for the first, no more than 0.5 for the second.

U35C A40C C61G and U35A C66U A69U cannot be ordered by yeast fitness: no more than 0.5 for the first, no more than 0.5 for the second.

C34U G39A U47C G56A and U35A A43C C46U cannot be ordered by yeast fitness: no more than 0.5 for the first, no more than 0.5 for the second.

Going from U35C U59C A69U to U35G C49G G52C C62G A69C, the yeast fitness falls from 0.749 to no more than 0.5.

Going from U35C A65U to U35C A65G, the yeast fitness rises from 0.739 to 0.945.

First: U35C A42C G52C
Second: U35C G51U C61U
The yeast fitness of the first is lower: no more than 0.5 for the first, 0.53 for the second.

Going from C34U C49A to A36C G44A A70C, the yeast fitness falls from 0.585 to no more than 0.5.

Compared with U35A G56A, C34U G58C A70C is lower in yeast fitness: 0.817 for the first, no more than 0.5 for the second.

A36C U59C A65G and C34U U53A cannot be ordered by yeast fitness: no more than 0.5 for the first, no more than 0.5 for the second.

Compared with U35A A40U A42U C55G, A36G A42C A43U C46A is higher in yeast fitness: no more than 0.5 for the first, 0.861 for the second.

Compared with C34U G44C G56A, C34U G41C is higher in yeast fitness: no more than 0.5 for the first, 0.768 for the second.

First: U35G A65G
Second: U35A G51C A57U
The yeast fitness of the first is higher: 0.573 for the first, 0.539 for the second.

Compared with U35G A43G C46U, U35A C49G G58A C60A is lower in yeast fitness: 0.702 for the first, no more than 0.5 for the second.

Going from A36C A65C to A36C G48A C66G, the yeast fitness falls from 0.601 to no more than 0.5.

Compared with C34U G52A, U35C G48A is higher in yeast fitness: 0.618 for the first, 0.937 for the second.

First: A36G A42C G67C A69C
Second: C34U C46G A70U
The yeast fitness of the first is lower: 0.559 for the first, 0.601 for the second.

U35A A37G and A36C U47A G48C C61U cannot be ordered by yeast fitness: no more than 0.5 for the first, no more than 0.5 for the second.

First: U35G A57G
Second: A36C A37G G56C
The yeast fitness of the first is higher: 0.698 for the first, no more than 0.5 for the second.

Going from U35A U47C to C34U C49U C55U, the yeast fitness falls from 0.589 to no more than 0.5.

Going from A36C G41C to U35C C49U C66U, the yeast fitness rises from 0.579 to 0.681.

U35A G52A U59C C66A G67A and C34U C66U A69U cannot be ordered by yeast fitness: no more than 0.5 for the first, no more than 0.5 for the second.

C34U G56A G67A and A36C A45U U47C G52C A65U G67C cannot be ordered by yeast fitness: no more than 0.5 for the first, no more than 0.5 for the second.

Compared with U35C C61A G67C, U35C C49G is higher in yeast fitness: no more than 0.5 for the first, 0.883 for the second.

Compared with U35C A42C A43G, U35G A43G U59A is higher in yeast fitness: 0.617 for the first, 0.658 for the second.

C34U U47A C66U and C34U G58C C61A A69U cannot be ordered by yeast fitness: no more than 0.5 for the first, no more than 0.5 for the second.

First: U35C C60U
Second: U35G U64C A70G
The yeast fitness of the first is higher: 0.546 for the first, no more than 0.5 for the second.

First: U35A U54G
Second: U35C A57G
The yeast fitness of the first is lower: no more than 0.5 for the first, 0.739 for the second.

First: U35C A57C
Second: U35C C46U C55G
The yeast fitness of the first is higher: 0.609 for the first, 0.507 for the second.

Going from U35G A45G to A36C A40U A57C, the yeast fitness falls from 0.669 to 0.52.

First: U35C G48A C55U A70G
Second: A36G A37U A42U A70G
The yeast fitness of the first is higher: 0.56 for the first, no more than 0.5 for the second.

Going from C34U G44C A45G U47G to A36C A37U G50C, the yeast fitness rises from no more than 0.5 to 0.576.

Compared with A36C A40G, A36C U47A G48C U54G A65C G67A is lower in yeast fitness: 0.566 for the first, no more than 0.5 for the second.

First: U35G G58C
Second: U35G G58A
The yeast fitness of the first is lower: 0.653 for the first, 0.675 for the second.

In the case of U35G G52C G63A, the yeast fitness is reported as 0.551.
